Calls of active or inactive are those of the source. The calls are words filed in the database; no cut-off is given here.
Columns and labels:
[1] = molecular target: T1, Polyunsaturated fatty acid 5-lipoxygenase (Mus musculus, UniProt P48999); assay: Inhibition of 5-LO in mouse BMMC cells assessed as formation of LTC4 after 30 mins by enzyme immunoassay
T1 sequence (P48999 whole entry): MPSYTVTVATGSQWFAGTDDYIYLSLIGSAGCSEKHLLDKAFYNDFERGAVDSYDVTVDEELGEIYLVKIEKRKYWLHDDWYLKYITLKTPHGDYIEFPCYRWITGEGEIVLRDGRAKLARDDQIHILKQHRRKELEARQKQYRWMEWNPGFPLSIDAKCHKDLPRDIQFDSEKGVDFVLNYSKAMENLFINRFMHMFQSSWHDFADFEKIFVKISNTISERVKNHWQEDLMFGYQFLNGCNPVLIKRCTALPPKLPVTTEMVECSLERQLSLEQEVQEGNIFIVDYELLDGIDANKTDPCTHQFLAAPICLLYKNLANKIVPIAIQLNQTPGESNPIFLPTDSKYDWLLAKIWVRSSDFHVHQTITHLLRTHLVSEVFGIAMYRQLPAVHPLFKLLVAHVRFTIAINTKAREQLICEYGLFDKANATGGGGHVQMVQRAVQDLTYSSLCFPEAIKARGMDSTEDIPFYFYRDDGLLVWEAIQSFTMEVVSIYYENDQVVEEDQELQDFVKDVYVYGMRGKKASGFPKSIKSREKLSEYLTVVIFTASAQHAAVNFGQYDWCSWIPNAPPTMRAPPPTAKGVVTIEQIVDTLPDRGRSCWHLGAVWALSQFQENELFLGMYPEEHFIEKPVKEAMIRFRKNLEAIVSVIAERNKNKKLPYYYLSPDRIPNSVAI

[2] = Cytotoxicity against mouse BMM cells assessed as cell survival after 4 days by MTT assay; assay type: cell-based; conditions: bmmc, 96 h
Summary of the method: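 BMMs were kept in α-MEM with M-CSF (30 ng/mL) with or without compound (10 µM) for 4 days. MTT was added for 5 h in the dark, then 10% SDS in 0.01 M HCl was added overnight. Absorbance was read at 570 nm. Mean ± SD, three independent experiments.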

BMMC = assay: Antiosteoclast activity in mouse BMM cells assessed as reduction of LPS-induced osteoclast formation at 10 uM after 4 days by TRAP+ staining based light microscopy; assay type: functional, cell-based
Mus musculus = assay: Antiosteoclast activity in mouse assessed as reduction of LPS-induced osteoclast formation in calvarial bone at 5 mg/kg, ip administered daily with LPS challenge after first day of compound dosing measured 6 days after LPS injection; assay type: functional, organism-based
Summary of the method: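 Six-week-old male mice, three groups, received compound at 5 mg/kg ip daily or vehicle (corn oil/DMSO 9:1). After one day, LPS (5 mg/kg) or PBS was injected subcutaneously over the calvaria. Mice were killed 6 days post-LPS. Whole calvariae were fixed in 4% paraformaldehyde and TRAP-stained, and TRAP⁺ area was quantified by image analysis.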

[3] = molecular target: T2, Tumor necrosis factor ligand superfamily member 11 (Mus musculus) (UniProt O35235); conditions: BMM, 10 uM
T2 sequence (whole entry): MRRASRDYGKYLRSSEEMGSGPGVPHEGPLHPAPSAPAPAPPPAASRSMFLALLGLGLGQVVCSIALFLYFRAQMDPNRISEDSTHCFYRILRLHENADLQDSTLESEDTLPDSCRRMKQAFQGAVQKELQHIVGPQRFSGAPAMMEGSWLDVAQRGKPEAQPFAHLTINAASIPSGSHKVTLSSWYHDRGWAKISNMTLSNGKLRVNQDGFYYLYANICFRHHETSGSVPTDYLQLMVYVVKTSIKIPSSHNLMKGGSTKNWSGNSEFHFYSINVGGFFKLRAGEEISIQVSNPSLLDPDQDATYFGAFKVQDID

[4] = molecular target: T2, Tumor necrosis factor ligand superfamily member 11 (Mus musculus); conditions: BMMC, 10 uM
[5] = molecular target: T2, Tumor necrosis factor ligand superfamily member 11 (Mus musculus); conditions: BMM, 10 uM; remark: listed apart in the source
[6] = molecular target: T2, Tumor necrosis factor ligand superfamily member 11 (Mus musculus); conditions: BMM, 10 uM; remark: listed apart in the source
[7] = molecular target: T2, Tumor necrosis factor ligand superfamily member 11 (Mus musculus); conditions: BMM, 10 uM; remark: listed apart in the source

| IC50 [1] [µM] | Compound | Activity [2] | Activity (BMMC) | Activity (Mus musculus) | inhibition [3] | inhibition [4] | inhibition [5] | inhibition [6] | inhibition [7] |
| --- | --- | --- | --- | --- | --- | --- | --- | --- | --- |
| 4.1 | N/C(=N\O)c1ccc(OCCCCC(=O)Nc2ccc3oc(Nc4ccccc4)nc3c2)cc1 | – | – | – | – | – | – | – | – |
| 1.72 | CCc1ccc(Nc2nc3cc(NC(=O)CCCCOc4ccc(/C(N)=N/O)cc4)ccc3o2)cc1 | Non-toxic | Active | Active | Active | inactive | Active | Active | Active |
| 4.9 | COc1ccc(Nc2nc3cc(NC(=O)CCCCOc4ccc(/C(N)=N/O)cc4)ccc3o2)cc1 | – | – | – | – | – | – | – | – |

— ChEMBL document CHEMBL3627666, “5-Lipoxygenase inhibitors suppress RANKL-induced osteoclast formation via NFATc1 expression” (Bioorg Med Chem, 2015)
